# A selection: hits, their analogues and other compounds. The true share with any hit is near 2.2%.
# NR2E3 ag-1: inhibitors of NR2E3-RetCOR corepressor binding, primary screen, NR2E3 agonist project, biochemical, TR-FRET, GST-NR2E3, biotin-RetCOR; Photoreceptor-specific nuclear receptor (Homo sapiens), Q9Y5X4; 1536-well; inhibition of corepressor binding, % at 4.78 µM; hit rate 0.12% among 320,000;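 active = percent inhibition above the cutoff of mean plus 3 SD of all tested compounds, set per screening campaign, cut at about 20% in these data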;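 note: 0% = DMSO wells and 100% = biotin wells as full block of FRET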
#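 System: GST-tagged NR2E3 plus biotinylated RetCOR corepressor; Amount: 1.35 nM GST-tagged NR2E3 final; Dosing: single nominal compound dose of 4.8 µM; Schedule: 5 h incubation at 4 °C; Technique: TR-FRET with europium anti-GST and streptavidin-D2, 340 nm excitation; Controls: biotin wells as high control, 0.6% DMSO wells as low control.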
# GalR3 antagonist: GalR3 antagonists in HEK293 cells, primary screen, cell-based, fluorescence readout. Galanin receptor type 3 (Homo sapiens), O60755. HEK293 GalR3-CNG cAMP membrane potential fluorescence; galR3 body fused to GalR1 C-terminus. inhibition, % at 3 µM. hit rate 0.44% among 360,000;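 active = inhibition above the screen-wide average plus 3 SD, cut at about 13% in these data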;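 note: forskolin and galanin both at EC90 stimulate the cells; cAMP rise reported by CNG channel membrane potential dye signal; 0% = forskolin plus galanin with DMSO and 100% = forskolin alone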
# Target sequence (O60755 1-299 limits assumed): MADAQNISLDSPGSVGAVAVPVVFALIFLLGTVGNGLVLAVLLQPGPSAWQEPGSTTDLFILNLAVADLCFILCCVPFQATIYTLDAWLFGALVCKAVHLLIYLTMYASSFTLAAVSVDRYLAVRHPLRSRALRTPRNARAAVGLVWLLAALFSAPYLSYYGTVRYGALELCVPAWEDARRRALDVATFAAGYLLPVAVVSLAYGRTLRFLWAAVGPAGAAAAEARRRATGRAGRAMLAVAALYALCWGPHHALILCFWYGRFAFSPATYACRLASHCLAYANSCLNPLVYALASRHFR
# FXN GAA850 act: FXN promoter activators, primary screen, cell-based, luciferase luminescence, HEK293 lucGAA850 | HEK293 lucGAA850 FXN promoter luciferase reporter, 24 h; percent of 10 µM SAHA response | hit rate 0.56% among 360,000 | activation, % at 6 µM;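 active = activation above the average of all compounds screened plus 3 SD, cutoff fixed separately per campaign, cut at about 7.5% in these data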;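 note: 0% = DMSO wells and 100% = 10 µM SAHA wells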
# NR2E3 ag-2: NR2E3 agonists in two-hybrid cells, primary screen, cell-based, luminescence, CHO-S, Gal4-NCOR/VP16-NR2E3. luciferase. inhibition of corepressor binding, % at 3.98 µM. hit rate 0.35% among 360,000. AID 602229, 2012;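 active = inhibition above the mean of all tested compounds plus 3 SD, cut at about 70% in these data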;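 note: 0% = DMSO with NR2E3 transfected cells and 100% = cells lacking NR2E3 construct; higher means lower luciferase signal from less NR2E3 corepressor binding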
# V-ATPase pH: regulators of yeast V-ATPase proton pumping, primary screen, pHLuorin cytosolic pH fluorescence. S. cerevisiae. response, % at 10 µM. hit rate 0.37% among 350,000. AID 504577, 2011; in the data active = response mostly above about 7.3%, no sharp cut-off; inactive = mostly below about 5.4%; note: actives read high
# Env fusion inh: inhibitors of HIV-1 Env-driven cell-cell fusion, primary screen, HeLa-JRFL effector, CEM21 target cells, luciferase; hit rate 1.1% among 360,000; inhibition, % at 12.3 µM; AID 651610, 2012;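 active = mean replicate inhibition score of at least 50 and every replicate individually at or above 50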;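 note: 0% = plate neutral controls and 100% = maraviroc near 300 nM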
# NR2E3 ag confirm: NR2E3 agonist confirmation in cells, cell-based, luminescence, CHO-S two-hybrid | inhibition, % at 3.98 µM | hit rate 51% among 2,300 | CHO-S mammalian two-hybrid NR2E3-NCOR, luciferase luminescence | shares compounds with NR2E3 ag-2;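 active = average inhibition above a cutoff equal to the mean inhibition of all tested compounds plus one SD, cut at about 70% in these data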;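 note: 0% = DMSO in NR2E3 cells and 100% = DMSO in cells lacking NR2E3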
# VP16 counter: GAL4-VP16 reporter modulators, confirmation, counter-screen for NR2E3 agonist project, cell-based, luminescence, CHO-S, high throughput; CHO-S GAL4-VP16 luciferase reporter; hit rate 29% among 2,300; inhibition, % at 3.98 µM; shares compounds with NR2E3 ag-2; AID 624379, 2012;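 active = mean inhibition above a cutoff equal to the average over all tested compounds plus one standard deviation, cut at about 70% in these data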;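 note: luciferase from a UAS reporter driven by GAL4-VP16 transactivation; 0% = DMSO with VP16-transfected cells and 100% = DMSO with cells lacking VP16; higher means less reporter light so more repression of VP16 activity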
# * hit, by the source's call; i = inactive; x = no result given; [ ] = another dose, or the depositor's remark.
SMILES,NR2E3 ag-1,GalR3 antagonist,FXN GAA850 act,NR2E3 ag-2,V-ATPase pH,Env fusion inh,NR2E3 ag confirm,VP16 counter
C[C@@H]1CN([C@H](C)CO)C(=O)c2cc(NC(=O)C3CCCCC3)ccc2O[C@H]1CN(C)C(=O)Nc1cccc2ccccc12,x,x,x,x,x,-5.9[16.7 µM],x,x
C[C@@H]1CN([C@@H](C)CO)C(=O)c2cccc(NS(=O)(=O)c3cn(C)cn3)c2O[C@H]1CN(C)S(=O)(=O)c1cccs1,x,x,x,x,x,16.2[16.7 µM],x,x
Cc1ccc(S(=O)(=O)Nc2ccc3cc([N+](=O)[O-])ccc3c2[N+](=O)[O-])cc1,x,-0.3,1.1,100.7*,0.4,12.3,100.0*,90.6*
Cn1c(COc2ccccc2O)[n+](C)c2ccccc21,0.4,6.9,2.1,3.9,-3.5,10.4,x,x
O=C(NCC[C@H]1CC[C@H](NS(=O)(=O)c2ccccc2)[C@@H](CO)O1)c1cc(Cl)cc(Cl)c1,x,x,x,x,x,2.4[16.7 µM],x,x
C[C@@H]1CCCCO[C@@H](CN(C)C(=O)Nc2ccccc2)[C@H](C)CN([C@@H](C)CO)C(=O)c2cc(NC(=O)Nc3cccc4ccccc34)ccc2O1,x,x,x,x,x,6.9[16.7 µM],x,x
CSc1ccc(-c2nc(CSCC(=O)NC3CC3)c(C)o2)cc1,3.7,-6.7,-3.4,99.8*,-1.0,1.6,84.9*,84.3*
Cn1nc(C(=O)NC2CCCN(Cc3ccccc3F)C2)c2ccccc2c1=O (stereo not given),0.2,1.1,0.6,-11.6,-0.4,11.3,x,x
CCN(CC)S(=O)(=O)c1ccc(NC(=O)Nc2cccc(C(F)(F)F)c2)cc1,2.2,0.7,-2.0,69.7,-4.8,96.3*,74.7*,41.9
O=C(NNC(=O)C12CC3CC(CC(C3)C1)C2)c1cnccn1,0.2,-6.4,0.4,-7.7,3.5,-2.2,x,x
C[C@H]1CN([C@@H](C)CO)S(=O)(=O)c2ccc(C3=CCCCC3)cc2O[C@@H]1CN(C)Cc1cccnc1,x,x,x,x,x,-2.7[16.7 µM],x,x
COC(C(=O)C(O)C(C)O)C1Cc2cc3cc(OC4CC(OC5CC(O)C(O)C(C)O5)C(O)C(C)O4)c(C)c(O)c3c(O)c2C(=O)C1OC1CC(OC2CC(OC3CC(O)C(OC)C(C)O3)C(O)C(C)O2)C(O)C(C)O1 (stereo not given),x,-5.4,-12.7,96.1*,1.6,78.0*,92.8*,74.9*
Cc1cccc(CSC(Nc2ccc(F)cc2)=C(C#N)C#N)c1,-0.2,-1.9,-5.4,96.5*,-0.6,18.8,98.2*,93.2*
C[C@@H]1CCCCO[C@H](CN(C)CC2CCCCC2)[C@@H](C)CN([C@H](C)CO)C(=O)c2cc(NC(=O)c3ccccc3)ccc2O1,x,x,x,x,x,5.7[16.7 µM],x,x
CC(/C=N/n1c(COc2ccccc2)n[nH]c1=S)=C\c1ccccc1,1.3,-0.5,3.4,-1.2,-1.1,-0.5,x,x
COc1ccc(S(=O)(=O)Nc2ccc3c(c2)C(=O)N([C@H](C)CO)C[C@@H](C)[C@@H](CN(C)C(=O)NC(C)C)OCCCC[C@@H](C)O3)cc1,x,x,x,x,x,10.7[16.7 µM],x,x
Cc1ccc(S(=O)(=O)Nc2ccc3nc(C)sc3c2)cc1,1.9,x,-0.5,71.9*,1.6,x,88.5*,75.8*
CCOc1ccc(-c2nc(CSCC(=O)NCCCN3CCCC3=O)c(C)o2)cc1,0.0,1.6,-3.4,59.6,-0.8,8.7,64.3,36.5
O=C(Nc1ccccc1N1CCCC1)c1ccc([N+](=O)[O-])o1,-4.0,0.7,1.2,20.4,-4.6,-8.2,x,x
CCCC(=O)N1CCN(c2ccc(NC(=O)c3ccc([N+](=O)[O-])o3)cc2)CC1,x,-0.7,7.2,51.3,0.2,i,14.1,11.9
